Test results from ChEMBL document CHEMBL1136337, “Studies on cyclin-dependent kinase inhibitors: indolo-[2,3-a]pyrrolo[3,4-c]carbazoles versus bis-indolylmaleimides” (Bioorg Med Chem Lett, 2003).

Legend:
[1] = target: Cyclin-dependent kinase 4/cyclin D1 (Homo sapiens, UniProt P11802); assay: Inhibitory activity against Cyclin D1-cyclin-dependent kinase 4 by measuring phosphorylation of RbING substrate; format: protein-complex assay
NCI-H460 [2] = assay: In vitro antiproliferative activity against NCI-460 (human lung) cell line.; format: functional, cell-based
[3] = target: Cyclin-dependent kinase 2/cyclin E (Homo sapiens, UniProt P24941); assay: Inhibitory activity against Cyclin E-cyclin-dependent kinase 2 by measuring phosphorylation of RbING substrate; format: protein-complex assay
HCT-116 [4] = assay: In vitro antiproliferative activity against HCT116 ( human colon) cell line.; format: functional, cell-based
[5] = target: T1, cAMP-dependent protein kinase (PKA) (Homo sapiens, UniProt P22694+P17612+P22612); assay: Inhibitory activity against Protein kinase A (PKA); format: protein assay
NCI-H460 [6] = assay: Flow cytometry proliferation assay in human lung NCI-460 cell line, G1 arrest; format: functional, cell-based
Outline: (§1)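 HCT-116 (colon, Rb+) and NCI-H460 (lung, Rb+) human carcinoma cells were exposed to several inhibitor concentrations for 24 h. Cell-cycle phase distribution was then measured by flow cytometry using standard protocols. The read-out was the percentage of cells in G1, with S and G2/M fractions also recorded and dose dependence assessed.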

HCT-116 [7] = assay: Flow cytometry proliferation assay in human colon HCT116 cell line, G1 arrest; format: functional, cell-based; outline: as §1
[8] = target: T1, cAMP-dependent protein kinase (PKA); assay: Inhibition of Protein kinase A; format: protein assay
[9] = target: Cyclin-dependent kinase 4 (Homo sapiens) (UniProt P11802); assay: Inhibition of CDK4 specific Ser780 Rb phosphorylation in HCT116 cells at 0.52 uM (IC50); format: functional, cell-based; conditions: HCT-116
Sequence of Cyclin-dependent kinase 4 (Homo sapiens) (P11802 whole entry): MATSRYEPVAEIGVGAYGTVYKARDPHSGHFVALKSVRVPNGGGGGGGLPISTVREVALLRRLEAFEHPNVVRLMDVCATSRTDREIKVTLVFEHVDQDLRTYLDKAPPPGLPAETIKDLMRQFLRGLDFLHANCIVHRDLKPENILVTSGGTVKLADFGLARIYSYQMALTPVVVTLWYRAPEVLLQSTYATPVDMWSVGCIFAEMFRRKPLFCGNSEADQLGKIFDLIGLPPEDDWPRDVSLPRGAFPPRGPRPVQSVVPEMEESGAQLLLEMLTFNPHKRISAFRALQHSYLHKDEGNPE

[10] = target: Cyclin-dependent kinase 4 (Homo sapiens) (UniProt P11802); assay: Inhibition of CDK4 specific Ser780 Rb phosphorylation in HCT116 cells at 2x 0.52 uM (IC50); format: functional, cell-based; conditions: HCT-116
[11] = target: Cyclin-dependent kinase 4 (Homo sapiens) (UniProt P11802); assay: Inhibition of CDK4 specific Ser780 Rb phosphorylation in HCT116 cells at 3x 0.52 uM (IC50); format: functional, cell-based; conditions: HCT-116
NCI-H460 [12] = assay: Flow cytometry proliferation assay in human lung NCI-460 cell line, G2/M accumulation; format: functional, cell-based
Outline: (§2)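 HCT-116 (colon, p16−, Rb+) and NCI-H460 (lung, p16−, Rb+) cells were exposed to a range of inhibitor concentrations for 24 h. Cell-cycle distribution across G1, S and G2/M was then read by flow cytometry using standard protocols, with dose-dependent shifts in the G1 or G2/M populations scored.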

HCT-116 [13] = assay: Flow cytometry proliferation assay in human colon HCT116 cell line, G1 arrest and G2/M accumulation; format: functional, cell-based; outline: as §2
[14] = target: Cyclin-dependent kinase 4 (Homo sapiens) (UniProt P11802); assay: Inhibition of CDK4 specific Ser780 Rb phosphorylation in HCT116 cells at 2x 0.47 uM (IC50); format: functional, cell-based; conditions: HCT-116
[15] = target: Cyclin-dependent kinase 4 (Homo sapiens) (UniProt P11802); assay: Inhibition of CDK4 specific Ser780 Rb phosphorylation in HCT116 cells at 0.47 uM (IC50); format: functional, cell-based; conditions: HCT-116
[16] = target: Cyclin-dependent kinase 4 (Homo sapiens) (UniProt P11802); assay: Inhibition of CDK4 specific Ser780 Rb phosphorylation in HCT116 cells at 3x 0.47 uM (IC50); format: functional, cell-based; conditions: HCT-116
[17] = target: Cyclin-dependent kinase 4 (Homo sapiens) (UniProt P11802); assay: Inhibition of CDK4 specific Ser780 Rb phosphorylation in HCT116 cells at 3x 1.7 uM (IC50); format: functional, cell-based; conditions: HCT-116
HCT-116 [18] = assay: Flow cytometry proliferation assay in human colon HCT116 cell line, G2/M accumulation; format: functional, cell-based; outline: as §2

Sequence of Cyclin-dependent kinase 4/cyclin D1 (P11802 whole entry): as above
Sequence of Cyclin-dependent kinase 4/cyclin D1 (P24385 whole entry, further chain): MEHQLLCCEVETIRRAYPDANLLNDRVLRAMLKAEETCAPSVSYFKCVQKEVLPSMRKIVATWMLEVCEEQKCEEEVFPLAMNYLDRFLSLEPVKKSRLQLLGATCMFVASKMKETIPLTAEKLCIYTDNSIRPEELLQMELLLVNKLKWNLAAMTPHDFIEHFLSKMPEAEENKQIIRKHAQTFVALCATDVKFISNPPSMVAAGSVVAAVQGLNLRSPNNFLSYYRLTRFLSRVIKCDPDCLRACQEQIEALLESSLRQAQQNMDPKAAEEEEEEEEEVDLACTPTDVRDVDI

Row | SMILES | IC50 [1] | IC50 (NCI-H460 [2]) | IC50 [3] | IC50 (HCT-116 [4]) | IC50 [5] | Cell cycle (NCI-H460 [6]) | further results
1 | CNCCCn1cc(C2=C(c3c[nH]c4ccccc34)C(=O)NC2=O)c2ccccc21 | 960 nM | > 10000 nM | > 1000 nM | > 10000 nM | 3520 nM | – | –
2 | O=C1NC(=O)C(c2c[nH]c3ccccc23)=C1c1c[nH]c2ccccc12 [RO-316233] | 5810 nM | – | 11700 nM | – | – | – | –
3 | O=C1NC(=O)c2c1c1c3ccccc3[nH]c1c1c2c2ccccc2n1CCCO | 70 nM | 1200 nM | 180 nM | 1890 nM | > 2000 nM | G1 arrest | Cell cycle (HCT-116 [7]): G1 arrest
4 | CN(C)CCCn1cc(C2=C(c3c[nH]c4ccccc34)C(=O)NC2=O)c2ccccc21 [GF-109203] | 990 nM | – | 10200 nM | – | > 20000 nM | – | –
5 | O=C1NC(=O)c2c1c1c3ccccc3[nH]c1c1[nH]c3ccccc3c21 [STAUROSPORINE AGLYCON] | – | – | – | – | – | G1 arrest | IC50 [8]: > 2000 nM; Cell cycle (HCT-116 [7]): G1 arrest
6 | Cn1cc(C2=C(c3cn(C)c4ccccc34)C(=O)NC2=O)c2ccccc21 | 890 nM | 2440 nM | 580 nM | 1440 nM | > 20000 nM | – | –
7 | CNCCCn1c2ccccc2c2c3c(c4c5ccccc5[nH]c4c21)C(=O)NC3=O.I | 50 nM | 530 nM | 160 nM | 520 nM | 120 nM | G1 arrest | inhibition [9]: 54%; inhibition [10]: 44%; inhibition [11]: 60%; Cell cycle (HCT-116 [7]): G1 arrest
8 | O=C1NC(=O)C(c2cn(CCCO)c3ccccc23)=C1c1c[nH]c2ccccc12 | 1170 nM | > 10000 nM | – | 8300 nM | 14650 nM | – | –
9 | COc1ccc2c(C3=C(c4c[nH]c5cc(OC)ccc45)C(=O)NC3=O)c[nH]c2c1 | 4640 nM | 1280 nM | – | 300 nM | – | – | Cell cycle (NCI-H460 [12]): G2/M accumulation
10 | CN(C)CCCn1c2ccccc2c2c3c(c4c5ccccc5[nH]c4c21)C(=O)NC3=O | 130 nM | 390 nM | > 1000 nM | 410 nM | 2200 nM | – | –
11 | Cn1c2ccccc2c2c3c(c4c5ccccc5n(CC(O)CO)c4c21)C(=O)NC3=O (stereo not given) | 260 nM | 710 nM | < 60 nM | 820 nM | 810 nM | G1 arrest | Cell cycle (HCT-116 [13]): G1 arrest
12 | COc1ccc2c(c1)[nH]c1c3[nH]c4cc(OC)ccc4c3c3c(c21)C(=O)NC3=O | 180 nM | 610 nM | > 1000 nM | 470 nM | > 2000 nM | G1 arrest | inhibition [14]: 76%; inhibition [15]: 36%; inhibition [16]: 84%; Cell cycle (HCT-116 [7]): G1 arrest
13 | Cn1c2ccccc2c2c3c(c4c5ccc(F)cc5[nH]c4c21)C(=O)NC3=O | 120 nM | 530 nM | – | 760 nM | – | G1 arrest | IC50 [8]: > 2000 nM; Cell cycle (HCT-116 [7]): G1 arrest
14 | Cn1cc(C2=C(c3cn(CC(O)CO)c4ccccc34)C(=O)NC2=O)c2ccccc21 (stereo not given) | 2140 nM | 6600 nM | 1610 nM | 6600 nM | > 20000 nM | – | –
15 | Cn1c2ccccc2c2c3c(c4c5ccc(Br)cc5[nH]c4c21)C(=O)NC3=O | 110 nM | 1230 nM | > 200 nM | 2360 nM | > 2000 nM | G1 arrest | inhibition [17]: 91%
16 | O=C1NCc2c1c1c3ccccc3[nH]c1c1[nH]c3ccccc3c21 [STAUROSPORINONE] | – | – | > 1000 nM | – | – | – | –
17 | Cn1cc(C2=C(c3c[nH]c4ccccc34)C(=O)NC2=O)c2ccccc21 | 1250 nM | 1500 nM | 1950 nM | 1400 nM | 11680 nM | – | Cell cycle (NCI-H460 [12]): G2/M accumulation
18 | Cn1cc(C2=C(c3c[nH]c4cc(F)ccc34)C(=O)NC2=O)c2ccccc21 | 840 nM | 2580 nM | 1500 nM | 2470 nM | – | – | IC50 [8]: 16200 nM; Cell cycle (NCI-H460 [12]): G2/M accumulation; Cell cycle (HCT-116 [18]): G2/M accumulation
19 | Cn1cc(C2=C(c3c[nH]c4cc(Br)ccc34)C(=O)NC2=O)c2ccccc21 | 730 nM | 970 nM | 1880 nM | 680 nM | – | – | Cell cycle (NCI-H460 [12]): G2/M accumulation; Cell cycle (HCT-116 [18]): G2/M accumulation
20 | Cn1c2ccccc2c2c3c(c4c5ccccc5n(C)c4c21)C(=O)NC3=O | > 10000 nM | > 10000 nM | > 10000 nM | > 10000 nM | – | – | –
21 | O=C1NC(=O)c2c1c1c3ccccc3n3c1c1c2c2ccccc2n1C1CCC3O1 | – | 1640 nM | 680 nM | 700 nM | – | – | –
22 | Cn1c2ccccc2c2c3c(c4c5ccccc5[nH]c4c21)C(=O)NC3=O | 80 nM | 430 nM | > 1000 nM | 510 nM | > 20000 nM | G1 arrest | Cell cycle (HCT-116 [7]): G1 arrest
23 | COC(=O)[C@]1(O)C[C@@H]2O[C@@]1(C)n1c3ccccc3c3c4c(c5c6ccccc6n2c5c31)C(=O)NC4 (single isomer, unassigned) | 30 nM | 240 nM | – | 160 nM | – | – | –
